The text below walks through data of ChEMBL document CHEMBL3763041, “Design and synthesis of new imidazo[1,2-a]pyridine and imidazo[1,2-a]pyrazine derivatives with antiproliferative activity against melanoma cells” (Eur J Med Chem, 2016).

A short description of test [1]: Antiproliferative activity against human PC-9ER cells after 72 hrs by CellTiter-Glo assay. It counts as functional, cell-based. (In general: ATP-based viability assays read luminescence as a measure of living cells.)
A short description of test [2]: Antiproliferative activity against human HCT116 cells after 72 hrs by CellTiter-Glo assay. The format is functional, cell-based. Conditions: HCT-116, 72 h.
Test [3] is described as follows: Antiproliferative activity against human HKE3 cells after 72 hrs by CellTiter-Glo assay. The format is functional, cell-based. Conditions: HKE3, 72 h.
In another test the test system is NCI-H358. In words: Antiproliferative activity against human NCI-H358 cells after 72 hrs by CellTiter-Glo assay. It counts as functional, cell-based. Conditions: NCI-H358, 72 h.
In test [4] the target is Serine/threonine-protein kinase B-raf (Homo sapiens, UniProt P15056, V600E). In words: Inhibition of B-Raf V600E mutant (unknown origin) using MEK1 K97M as substrate preincubated for 90 mins followed by substrate addition measured after 1 hr by fluorescence polarization assay. The essentials:
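Reactions used 30 nM B-Raf(V600E) enzyme with MEK1 K97M substrate. Kinase reaction ran 1 h at room temperature after ATP-containing solution was added. It was stopped with ADP detection mix (20 mM HEPES pH 7.5, 40 mM EDTA, 10 mM MgCl₂, 0.02% Brij 35, ADP² antibody, 3 nM ADP Alexa633 tracer).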
A general note: Fluorescence polarisation rises when a labelled molecule tumbles more slowly, as on binding a larger partner.

The nature of test [5]: Antiproliferative activity against human A375P cells expressing BRAF V600E mutant after 72 hrs by CellTiter-Glo assay. It counts as functional, cell-based.
A short description of test [6]: Antiproliferative activity against human PC9 cells after 72 hrs by CellTiter-Glo assay. It counts as functional, cell-based. Conditions: PC-9, 72 h.
Test [7] concerns the target Serine/threonine-protein kinase B-raf (Homo sapiens, UniProt P15056). In words: Inhibition of wild-type B-Raf (unknown origin) using MEK1 K97M as substrate preincubated for 90 mins followed by substrate addition measured after 1 hr by fluorescence polarization assay. In a few lines:
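After ATP-containing solution was added, the reaction ran 1 h at room temperature. It was stopped with ADP detection mix (EDTA, ADP² antibody, 3 nM ADP Alexa633 tracer).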

The test system of a further test is A549. Put plainly: Antiproliferative activity against human A549 cells after 72 hrs by CellTiter-Glo assay. The conditions noted are these: A549, 72 h. It counts as functional, cell-based.

As usually defined, the IC50 is the concentration at which inhibition is half-maximal. Read a high IC50 as lower potency.

Some results are limits rather than exact numbers.

Serine/threonine-protein kinase B-raf (Homo sapiens, UniProt P15056), sequence (P15056 whole entry): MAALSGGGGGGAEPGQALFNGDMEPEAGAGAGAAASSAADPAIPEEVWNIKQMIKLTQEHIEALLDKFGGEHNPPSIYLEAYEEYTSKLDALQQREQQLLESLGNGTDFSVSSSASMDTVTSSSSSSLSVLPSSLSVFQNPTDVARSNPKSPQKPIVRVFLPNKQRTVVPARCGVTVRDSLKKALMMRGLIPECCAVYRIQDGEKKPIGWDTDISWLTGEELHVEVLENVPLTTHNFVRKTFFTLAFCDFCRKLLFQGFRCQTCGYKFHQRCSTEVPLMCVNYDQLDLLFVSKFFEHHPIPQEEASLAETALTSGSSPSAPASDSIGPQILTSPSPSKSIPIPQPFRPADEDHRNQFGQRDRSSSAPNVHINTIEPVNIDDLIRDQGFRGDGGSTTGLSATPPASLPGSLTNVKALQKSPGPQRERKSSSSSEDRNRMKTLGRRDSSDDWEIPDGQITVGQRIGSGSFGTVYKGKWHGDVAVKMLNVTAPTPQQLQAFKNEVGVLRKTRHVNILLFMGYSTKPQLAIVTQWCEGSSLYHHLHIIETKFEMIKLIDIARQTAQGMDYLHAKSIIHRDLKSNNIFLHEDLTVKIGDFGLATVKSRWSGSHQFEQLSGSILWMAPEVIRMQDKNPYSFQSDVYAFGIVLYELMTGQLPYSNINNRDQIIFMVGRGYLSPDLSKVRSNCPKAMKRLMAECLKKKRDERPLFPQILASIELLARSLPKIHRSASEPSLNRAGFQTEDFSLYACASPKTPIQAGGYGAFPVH
Serine/threonine-protein kinase B-raf (Homo sapiens, UniProt P15056, V600E), sequence (P15056 2-766 V600E limits assumed): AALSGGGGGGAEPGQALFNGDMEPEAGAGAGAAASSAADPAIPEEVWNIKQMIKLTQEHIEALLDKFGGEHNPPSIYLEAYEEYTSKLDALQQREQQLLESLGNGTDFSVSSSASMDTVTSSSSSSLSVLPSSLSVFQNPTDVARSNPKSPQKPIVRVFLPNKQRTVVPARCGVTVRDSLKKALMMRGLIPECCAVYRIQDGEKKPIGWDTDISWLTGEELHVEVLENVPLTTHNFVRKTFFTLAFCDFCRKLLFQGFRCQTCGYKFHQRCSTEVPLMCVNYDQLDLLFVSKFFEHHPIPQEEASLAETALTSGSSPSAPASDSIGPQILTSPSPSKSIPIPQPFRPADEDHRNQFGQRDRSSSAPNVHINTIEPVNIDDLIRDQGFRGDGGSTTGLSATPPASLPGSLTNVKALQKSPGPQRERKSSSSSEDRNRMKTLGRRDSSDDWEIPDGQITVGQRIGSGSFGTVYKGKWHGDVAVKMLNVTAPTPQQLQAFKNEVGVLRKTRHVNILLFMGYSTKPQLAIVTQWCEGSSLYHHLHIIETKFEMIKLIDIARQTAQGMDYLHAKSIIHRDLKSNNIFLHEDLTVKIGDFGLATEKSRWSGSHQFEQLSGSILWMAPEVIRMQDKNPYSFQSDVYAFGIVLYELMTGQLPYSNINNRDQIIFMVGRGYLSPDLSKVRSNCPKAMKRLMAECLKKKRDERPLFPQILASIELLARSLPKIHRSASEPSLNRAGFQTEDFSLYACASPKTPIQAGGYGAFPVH

Take `O=C(Nc1cccc(-c2cnc3c(NC(=O)c4cc(Cl)cc(Cl)c4)nccn23)c1)c1ccc(Cl)c(C(F)(F)F)c1`: the IC50 is 3630 nM in test [1]; 1810 nM in test [2]; 830 nM in test [3]; 4210 nM in the test with NCI-H358; above 12500 nM in [4]; 40 nM in [5]. For the same molecule, the IC50 in test [6] was 3610 nM; in [7], above 12500 nM; with A549, 3230 nM.
As for `O=C(Nc1cccc(-c2cnc3c(NC(=O)c4cc(Cl)cc(Cl)c4)nccn23)c1)Nc1ccc(Cl)c(C(F)(F)F)c1`, the IC50 in test [1] is 8010 nM; in [2], 9510 nM; in test [3], 10000 nM; with NCI-H358, 8580 nM; in [4], above 12500 nM; in [5], 30 nM. The figures for the IC50 (in test [6]; in [7]; with A549) were 11600 nM, above 12500 nM and 8440 nM, respectively.
Regarding `O=C(Nc1cccc(-c2cnc3c(NC(=O)c4ccc(F)c(C(F)(F)F)c4)nccn23)c1)Nc1ccc(Cl)c(C(F)(F)F)c1`, the results for the IC50 in [4], in [5] and in test [7] were 5010 nM, 60 nM and above 12500 nM, respectively.
In turn, `O=C(Nc1cccc(-c2cnc3c(NC(=O)c4ccccc4)cccn23)c1)c1ccc(OC(F)(F)F)cc1` gave an IC50 in test [5] of 21300 nM. In other words, the double-digit micromolar range.
As for `O=C(Nc1cccc(-c2cnc3c(NC(=O)c4ccccc4)cccn23)c1)c1cccc(C(F)(F)F)c1`, the half-maximal inhibitory concentration (IC50) in test [5] is above 30000 nM.
Turning to `O=C(Nc1cccc(-c2cnc3c(NC(=O)c4ccccc4)cccn23)c1)c1ccccc1`, the IC50 in [5] is above 30000 nM.
In the case of `Nc1nccn2c(-c3cccc(NC(=O)c4cc(C(F)(F)F)cc(C(F)(F)F)c4)c3)cnc12`, 8320 nM corresponded to half-maximal inhibition in [5] (IC50). That is a single-digit micromolar value.
Take `O=C(Nc1cccc(-c2cnc3c(NC(=O)c4ccc(Br)cc4)nccn23)c1)c1ccc(Cl)c(C(F)(F)F)c1`: half-maximal inhibition in test [5] (IC50) required 1800 nM.
For the molecule `O=C(Nc1cccc(-c2cnc3c(NC(=O)c4cc(C(F)(F)F)cc(C(F)(F)F)c4)nccn23)c1)Nc1ccc(F)cc1F`, the IC50 in [5] is 110 nM.
As for `O=C(Nc1cccc(-c2cnc3c(NC(=O)c4ccccc4)nccn23)c1)c1ccc(F)c(Cl)c1`, the IC50 in [5] is 1160 nM.
Turning to `O=C(Nc1cccc(-c2cnc3c(NC(=O)c4cc(Cl)cc(Cl)c4)nccn23)c1)c1ccc(F)c(Cl)c1`, it took 1150 nM to reach half-maximal inhibition in test [5] (IC50).
For `O=C(Nc1cccc(-c2cnc3c(NC(=O)c4ccc(OC(F)(F)F)cc4)nccn23)c1)c1ccc(Cl)c(C(F)(F)F)c1`, the IC50 in test [5] was determined as 1310 nM.
Regarding `Nc1nccn2c(-c3cccc(NC(=O)c4cccc(OC(F)(F)F)c4)c3)cnc12`, it took 13800 nM to reach half-maximal inhibition in test [5] (IC50).
Molecule `Cc1ccc(C(=O)Nc2nccn3c(-c4cccc(NC(=O)Nc5ccc(F)cc5F)c4)cnc23)cc1Cl` gave an IC50 in test [5] of 1980 nM.
In test [5], `O=C(Nc1cccc(-c2cnc3c(NC(=O)c4cc(F)cc(F)c4)nccn23)c1)c1ccc(F)c(Cl)c1` returned an IC50 of 450 nM.
Consider `O=C(Nc1cccc(-c2cnc3c(NC(=O)c4ccc(Cl)c(Cl)c4)nccn23)c1)Nc1ccc(F)cc1F`, for which the IC50 in test [5] turned out to be 1890 nM.
The same measure, in the same setting: for `Cc1cc(C)cc(C(=O)Nc2nccn3c(-c4cccc(NC(=O)c5ccc(Cl)c(C(F)(F)F)c5)c4)cnc23)c1` the value was 180 nM; for `COc1cc(C(=O)Nc2cccc(-c3cnc4c(N)nccn34)c2)cc(OC)c1OC`, 1540 nM.
In turn, `O=C(Nc1cccc(-c2cnc3c(NC(=O)c4ccc(OC(F)(F)F)cc4)nccn23)c1)Nc1ccc(F)cc1F` had an IC50 in test [5] of 3790 nM.
As to `O=C(Nc1cccc(-c2cnc3c(NC(=O)c4ccc(F)c(Cl)c4)nccn23)c1)Nc1ccc(F)cc1F`, in test [5], the IC50 was determined as 1550 nM.
Regarding `O=C(Nc1cccc(-c2cnc3c(NC(=O)c4ccc(F)c(Cl)c4)nccn23)c1)Nc1ccc(Cl)c(C(F)(F)F)c1`, the IC50 in [5] is 1280 nM. The IC50 values of the last two molecules are within 1.5-fold of each other.
The molecule `Nc1nccn2c(-c3cccc(NC(=O)Nc4cccc(Cl)c4Cl)c3)cnc12` had an IC50 in test [5] of 1270 nM.
Still for that read-out and setting: for `Nc1nccn2c(-c3cccc(NC(=O)c4ccc(Cl)c(C(F)(F)F)c4)c3)cnc12` the value was 1410 nM; for `O=C(Nc1cccc(-c2cnc3c(NC(=O)c4ccccc4)cccn23)c1)Nc1cccc(C(F)(F)F)c1`, 4290 nM; for `Nc1nccn2c(-c3cccc(NC(=O)c4cc(Cl)c(F)c(Cl)c4)c3)cnc12`, 4090 nM.
For the molecule `O=C(Nc1cccc(-c2cnc3c(NC(=O)c4ccc(OC(F)(F)F)cc4)nccn23)c1)c1ccc(F)c(Cl)c1`, in test [5], the IC50 is 440 nM.
In turn, `O=C(Nc1cccc(-c2cnc3c(NC(=O)c4ccc(C(F)(F)F)cc4)nccn23)c1)c1ccc(F)c(Cl)c1` had a 50% inhibitory concentration (IC50) in test [5] of 560 nM.
`Nc1nccn2c(-c3cccc(NC(=O)c4cc(Cl)cc(Cl)c4)c3)cnc12`: in [5], half-maximal inhibition (IC50) required 2940 nM. Compared with the last molecule, the IC50 is about 5.2-fold higher.
`Nc1nccn2c(-c3cccc(NC(=O)c4cccc(C(F)(F)F)c4)c3)cnc12` registered an IC50 in [5] of 2080 nM.
As to `O=C(Nc1cccc(-c2cnc3c(NC(=O)c4cc(C(F)(F)F)cc(C(F)(F)F)c4)nccn23)c1)Nc1ccc(Cl)c(C(F)(F)F)c1`, the IC50 was 14600 nM in test [1]; 5310 nM in [2]; 6350 nM in test [3]; 7550 nM in the test with NCI-H358; above 12500 nM in [4]; 10 nM in test [5]. Also, the IC50 is 11600 nM in test [6], above 12500 nM in test [7] and 10400 nM with A549.
As for `Nc1nccn2c(-c3cccc(NC(=O)c4ccc(Br)cc4)c3)cnc12`, the IC50 in test [5] stood at 750 nM.
Turning to `CCCS(=O)(=O)Nc1ccc(F)c(C(=O)c2c[nH]c3ncc(-c4ccc(Cl)cc4)cc23)c1F` [VEMURAFENIB], the IC50 in test [5] stood at 370 nM.
With `Nc1nccn2c(-c3cccc(NC(=O)c4ccc(C(F)(F)F)cc4)c3)cnc12`, the IC50 in test [5] was determined as 7040 nM. This IC50 is about 19-fold higher than that of the molecule before.
Same read-out and setting: for `Nc1nccn2c(-c3cccc(NC(=O)c4cc(F)cc(F)c4)c3)cnc12` the value was 460 nM.
With `Nc1nccn2c(-c3cccc(NC(=O)c4ccc(F)c(Cl)c4)c3)cnc12`, the IC50 in test [5] amounted to 340 nM.
Same read-out and setting: for `O=C(Nc1cccc(-c2cnc3c(NC(=O)c4cc(F)cc(F)c4)nccn23)c1)Nc1ccc(Cl)c(C(F)(F)F)c1` the value was 1940 nM; for `O=C(Nc1cccc(-c2cnc3c(NC(=O)c4ccc(F)c(Cl)c4)nccn23)c1)c1ccc(F)c(Cl)c1`, 890 nM.
On to `O=C(Nc1cccc(-c2cnc3c(NC(=O)c4cc(Cl)cc(Cl)c4)nccn23)c1)Nc1ccc(F)cc1F`, for which the IC50 is 2560 nM in [1]; 880 nM in test [2]; 620 nM in test [3]; 4170 nM with NCI-H358; above 12500 nM in test [4]; 60 nM in [5]. In addition, the IC50 is 2770 nM in [6], above 12500 nM in [7] and 2610 nM in the test on A549.
Molecule `O=C(Nc1cccc(-c2cnc3c(NC(=O)c4cccc(OC(F)(F)F)c4)nccn23)c1)Nc1ccc(F)cc1F` gave an IC50 in test [5] of 950 nM.
The molecule `Nc1nccn2c(-c3cccc(NC(=O)c4ccc(F)c(C(F)(F)F)c4)c3)cnc12` gave an IC50 in [5] of 2130 nM. This IC50 is about 2.2-fold higher than that of the molecule before.
